Laboratory results reported in ChEMBL document CHEMBL4002619, “Targeting Type 2 Diabetes with C-Glucosyl Dihydrochalcones as Selective Sodium Glucose Co-Transporter 2 (SGLT2) Inhibitors: Synthesis and Biological Evaluation” (J Med Chem, 2017).
Activity calls are given as the source filed them. The rule behind the calls is not given here.

What was measured:
Assay type in all cases: cell-based
HEK293 = test: Cytotoxicity in HEK293 cells assessed as cell viability at 100 uM measured after 20 to 24 hrs by Cell-Titer Blue fluorescence assay; settings: human, hek293, 100 µM
Procedure, shortened: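 HEK293 cells (DMEM, 10% FBS, 37 °C, 5% CO2) seeded 2.0 × 10^4 cells/well 24 h before; compound at 100 µM in triplicate, 20-24 h at 37 °C; CellTiter-Blue 4 h at 37 °C; fluorescence ex 560/em 590 nm; viability as treated/untreated fluorescence ratio, %. DMSO-treated wells run alongside. Mean ± SD of three independent experiments.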

[1] = biological target: T1, Sodium/glucose cotransporter 2 (Homo sapiens, UniProt P31639); test: Inhibition of human SGLT2 expressed in HEK293 cells assessed as reduction in 2-deoxyglucose uptake pretreated for 10 mins followed by 2-deoxyglucose addition in presence of sodium buffer measured after 1 hr by resazurin dye based fluorescence assay
T1 sequence (P31639 whole entry): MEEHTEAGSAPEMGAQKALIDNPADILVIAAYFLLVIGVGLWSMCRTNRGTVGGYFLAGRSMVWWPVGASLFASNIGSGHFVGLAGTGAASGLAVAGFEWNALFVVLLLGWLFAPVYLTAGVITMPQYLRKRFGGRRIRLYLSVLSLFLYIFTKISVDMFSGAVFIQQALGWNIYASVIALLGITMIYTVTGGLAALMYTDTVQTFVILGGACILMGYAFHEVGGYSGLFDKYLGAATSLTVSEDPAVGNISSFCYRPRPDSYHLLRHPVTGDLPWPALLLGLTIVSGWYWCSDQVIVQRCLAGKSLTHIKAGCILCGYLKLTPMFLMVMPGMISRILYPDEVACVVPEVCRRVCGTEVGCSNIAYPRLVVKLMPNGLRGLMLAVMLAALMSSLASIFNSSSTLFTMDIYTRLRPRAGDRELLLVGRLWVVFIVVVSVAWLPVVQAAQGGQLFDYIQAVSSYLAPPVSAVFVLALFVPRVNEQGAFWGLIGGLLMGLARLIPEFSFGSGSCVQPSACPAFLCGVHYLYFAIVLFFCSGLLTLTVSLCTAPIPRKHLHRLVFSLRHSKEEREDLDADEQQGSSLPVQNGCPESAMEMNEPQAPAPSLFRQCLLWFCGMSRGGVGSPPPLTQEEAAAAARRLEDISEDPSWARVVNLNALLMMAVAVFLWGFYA

[2] = biological target: T2, Sodium/glucose cotransporter 2 (Homo sapiens) (UniProt P31639); test: Inhibition of human SGLT2 expressed in HEK293 cells assessed as reduction in 2-deoxyglucose uptake at 100 uM pretreated for 10 mins followed by 2-deoxyglucose addition in presence of sodium buffer measured after 1 hr by resazurin dye based fluorescence assay
T2 sequence (whole entry): T1 sequence (P31639 whole entry)
Procedure, shortened: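 Stably transfected HEK293 expressing human SGLT2 (pCMV6-Neo, G418-selected), 2.0 × 10^4 cells/well, 24 h; 1 h preincubation in KRPH buffer at 37 °C; compound 100 µM; 2-deoxyglucose 1 mM, 1 h at 37 °C; NaOH lysis at 80-85 °C, neutralised; enzymatic cycling (G6PDH, NADP+, diaphorase, 10 µM resazurin, pH 8.2) 15-20 h; fluorescence ex 560/em 590 nm. Mean ± SD, three independent experiments.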

[3] = biological target: T3, Sodium/glucose cotransporter 1 (Homo sapiens, UniProt P13866); test: Inhibition of human SGLT1 expressed in HEK293 cells assessed as reduction in 2-deoxyglucose uptake at 100 uM pretreated for 10 mins followed by 2-deoxyglucose addition in presence of sodium buffer measured after 1 hr by resazurin dye based fluorescence assay; settings: hek293, 1 h
T3 sequence (P13866 whole entry): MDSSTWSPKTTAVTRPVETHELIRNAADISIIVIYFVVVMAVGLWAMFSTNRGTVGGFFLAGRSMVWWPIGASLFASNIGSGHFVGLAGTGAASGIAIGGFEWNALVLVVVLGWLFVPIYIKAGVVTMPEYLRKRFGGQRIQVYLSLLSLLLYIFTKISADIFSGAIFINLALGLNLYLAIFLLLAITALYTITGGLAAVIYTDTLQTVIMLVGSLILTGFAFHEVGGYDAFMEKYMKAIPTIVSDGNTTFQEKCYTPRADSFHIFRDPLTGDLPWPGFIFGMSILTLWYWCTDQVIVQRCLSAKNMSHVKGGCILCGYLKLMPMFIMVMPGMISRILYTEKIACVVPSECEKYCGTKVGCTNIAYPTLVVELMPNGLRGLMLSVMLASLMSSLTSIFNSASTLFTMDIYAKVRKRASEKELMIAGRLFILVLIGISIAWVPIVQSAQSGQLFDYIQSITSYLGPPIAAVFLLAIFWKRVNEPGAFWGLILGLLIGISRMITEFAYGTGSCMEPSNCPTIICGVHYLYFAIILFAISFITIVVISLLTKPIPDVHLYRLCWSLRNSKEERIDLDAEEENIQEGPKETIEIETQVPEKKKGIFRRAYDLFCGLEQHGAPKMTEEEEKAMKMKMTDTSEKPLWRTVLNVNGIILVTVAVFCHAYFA

[4] = Inhibition of GLUT in HEK293 cells assessed as reduction in 2-deoxyglucose uptake at 100 uM pretreated for 10 mins followed by 2-deoxyglucose addition in presence of choline buffer measured after 1 hr by resazurin dye based fluorescence assay; settings: human
Procedure, shortened: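 SGLT1 and SGLT2 stable HEK293 lines (G418-selected) assayed in sodium-free buffer, NaCl replaced by choline chloride; compounds at 100 µM; phlorizin and cytochalasin B as controls. 2-deoxyglucose 1 mM, 1 h at 37 °C; lysis in 0.1 M NaOH, 80-85 °C 40 min, neutralised; G6PDH/NADP+/diaphorase/resazurin cycling 15-20 h at 37 °C; resorufin fluorescence ex 560/em 590 nm.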

[5] = Inhibition of GLUT in HEK293 cells assessed as reduction in 2-deoxyglucose uptake pretreated for 10 mins followed by 2-deoxyglucose addition in presence of choline buffer measured after 1 hr by resazurin dye based fluorescence assay; settings: human
[6] = Inhibition of GLUT in HEK293 cells assessed as reduction in 2-deoxyglucose uptake pretreated for 10 mins followed by 2-deoxyglucose addition in presence of sodium buffer measured after 1 hr by resazurin dye based fluorescence assay; settings: human

IC50 [1] [µM] | inhibition [2] | inhibition (INH) [3] | inhibition (INH) [4] | Structure (SMILES) | Activity (HEK293) | inhibition (INH) [5] | inhibition (INH) [6]
23.5 | Active | Active | Active | O=C(/C=C/c1ccc(Br)cc1)c1c(O)cc(O)cc1O [4-BROMO-2',4',6'-TRIHYDROXYCHALCONE] | Non-Toxic |  | 
34.1 | Active | Active | Active | Cc1ccc(/C=C/C(=O)c2c(O)cc(O)cc2O)cc1 | Non-Toxic |  | 
18 | Active | Active | Active | Cc1ccc(CCC(=O)c2c(O)cc(O)cc2O)cc1 | Non-Toxic |  | 
16.4 | Active | Active | Active | CCCOc1ccc(CCC(=O)c2c(O)cc(O)cc2O)cc1 | Non-Toxic |  | 
 | Active |  |  | O=C(CCc1ccc(O)cc1)c1c(O)cc(O)cc1O[C@@H]1O[C@H](CO)[C@@H](O)[C@H](O)[C@H]1O [PHLORIZIN] | Non-Toxic |  | 
22.7 | Active | Active | Active | O=C(/C=C/c1ccc(OCc2ccccc2)cc1)c1c(O)cc(O)cc1O | Non-Toxic |  | 
 | Active | Active |  | CCOc1ccc(Cc2cc([C@@H]3O[C@H](CO)[C@@H](O)[C@H](O)[C@H]3O)ccc2Cl)cc1 [DAPAGLIFLOZIN] |  |  | 
0.0217 | Active | Active | Not Active | CCOc1ccc(CCC(=O)c2c(O)cc(O)c([C@@H]3O[C@H](CO)[C@@H](O)[C@H](O)[C@H]3O)c2O)cc1 | Non-Toxic |  | 
 | Active |  |  | O=C(/C=C/c1ccccc1)c1c(O)cc(O)cc1O [2',4',6-TRIHYDROXYCHALCONE] |  |  | 
0.0091 | Active | Active | Not Active | O=C(CCc1ccc(F)cc1)c1c(O)cc(O)c([C@@H]2O[C@H](CO)[C@@H](O)[C@H](O)[C@H]2O)c1O | Non-Toxic |  | 
18.3 | Active |  | Active | O=C(CCc1ccc(O)cc1)c1c(O)cc(O)cc1O [PHLORETIN] | Non-Toxic |  | 
0.0227 | Active | Active | Not Active | CCCOc1ccc(CCC(=O)c2c(O)cc(O)c([C@@H]3O[C@H](CO)[C@@H](O)[C@H](O)[C@H]3O)c2O)cc1 | Non-Toxic |  | 
26.2 | Active | Active | Active | C=CCOc1ccc(/C=C/C(=O)c2c(O)cc(O)cc2O)cc1 | Non-Toxic |  | 
16.7 | Active | Active | Active | CCOc1ccc(CCC(=O)c2c(O)cc(O)cc2O)cc1 | Non-Toxic |  | 
14.7 | Active | Active | Active | O=C(CCc1ccccc1)c1c(O)cc(O)cc1O | Non-Toxic |  | 
15.8 | Active | Active | Active | O=C(CCc1ccc(F)cc1)c1c(O)cc(O)cc1O | Non-Toxic |  | 
 |  |  |  | C=C1[C@@H](C)[C@H]2[C@H](Cc3ccccc3)NC(=O)[C@]23OC(=O)/C=C/[C@H](O)CCC[C@@H](C)C/C=C/[C@H]3[C@@H]1O [CYTOCHALASIN B] |  | Active | Active
26 | Active | Active | Active | CCOc1ccc(/C=C/C(=O)c2c(O)cc(O)cc2O)cc1 | Non-Toxic |  | 
0.0198 | Active | Active | Not Active | O=C(CCc1ccccc1)c1c(O)cc(O)c([C@@H]2O[C@H](CO)[C@@H](O)[C@H](O)[C@H]2O)c1O | Non-Toxic |  | 
51.7 | Active | Active | Active | O=C(/C=C/c1ccc(F)cc1)c1c(O)cc(O)cc1O [4-FLUORO-2',4',6'-TRIHYDROXYCHALCONE] | Non-Toxic |  | 
0.0119 | Active | Active | Not Active | O=C(CCc1ccc(O)cc1)c1c(O)cc(O)c([C@@H]2O[C@H](CO)[C@@H](O)[C@H](O)[C@H]2O)c1O | Non-Toxic |  | 
18.2 | Active | Active | Active | COc1ccc(/C=C/C(=O)c2c(O)cc(O)cc2O)cc1 [4-METHOXYL-2',4',6'-TRIHYDROXYCHALCONE] | Non-Toxic |  | 
18.7 | Active | Active | Active | COc1ccc(CCC(=O)c2c(O)cc(O)cc2O)cc1 | Non-Toxic |  | 
0.0182 | Active | Active | Not Active | Cc1ccc(CCC(=O)c2c(O)cc(O)c([C@@H]3O[C@H](CO)[C@@H](O)[C@H](O)[C@H]3O)c2O)cc1 | Non-Toxic |  | 
0.0213 | Active | Active | Not Active | COc1ccc(CCC(=O)c2c(O)cc(O)c([C@@H]3O[C@H](CO)[C@@H](O)[C@H](O)[C@H]3O)c2O)cc1 | Non-Toxic |  | 
